# Data from ChEMBL document CHEMBL2150863, “Synthesis pharmacological evaluation and docking studies of pyrimidine derivatives” (Eur J Med Chem, 2012).
# Assays:
# Rattus norvegicus [1] = experiment: Antiinflammatory activity in rat assessed as inhibition of carrageenan-induced paw edema at 10 mg/kg, po administered 30 mins prior to carrageenan-challenge after 2 hrs relative to vehicle-treated control; format: functional
# Summary of the method: (§1)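 Rats of 150–200 g, six per group. Oral dosing at 10 mg/kg as a suspension; controls receive 1% carboxymethylcellulose. After 30 min, 0.1 mL of 1% w/v carrageenan is injected into the left hind paw. Paw volume is measured by mercury displacement. Inhibition = (1 − Vt/Vc) × 100 from edema volumes; mean ± SEM.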
# Mus musculus = experiment: Analgesic activity in mouse assessed as inhibition of acetic-acid induced writhing at 10 mg/kg administered 15 mins prior to acetic acid-challenge measured for 15 mins relative to vehicle-treated control; format: functional
# Summary of the method: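 Mice, at least six per group. Test compounds given at 10 mg/kg; acetic acid solution given 15 min later. Writhing is scored as abdominal contractions, trunk twists and hind-limb extensions. Percent inhibition of pain = (1 − Vt/Vc) × 100, where Vt and Vc are mean writhing counts in the treated and control groups.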
# Rattus norvegicus [2] = experiment: Antiinflammatory activity in rat assessed as inhibition of carrageenan-induced paw edema at 10 mg/kg, po administered 30 mins prior to carrageenan-challenge after 3 hrs relative to vehicle-treated control; format: functional; summary of the method: as §1
# Aspergillus niger = experiment: Antifungal activity against Aspergillus niger MTCC 282 after 48 hrs by tube dilution method; format: functional; conditions: MTCC 282, 48 h
# Summary of the method: (§2)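 Tube dilution in Sabouraud dextrose broth at pH 7.4. Two-fold serial dilutions from 1000 to 0.97 in 10% DMSO, with a solvent control. Inoculum matched visually to a McFarland standard of about 1.5 × 10⁸ cells/mL. Incubation at 25 ± 1 °C for 48 h. MIC is the tube showing no fungal growth; duplicate determinations, averaged.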
# Bacillus subtilis = experiment: Antibacterial activity against Bacillus subtilis MTCC 441 after 24 hrs by tube dilution method; format: functional; conditions: MTCC 441, 24 h
# Summary of the method: (§3)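 Tube dilution in Mueller-Hinton broth at pH 7.4. Two-fold serial dilutions from 1000 to 0.97 in 10% DMSO, with a DMSO-only inoculated control. Inoculum matched visually to a McFarland standard of about 1.5 × 10⁸ cells/mL. Incubation at 37 ± 1 °C for 24 h. MIC is the lowest concentration giving no growth; duplicate determinations, averaged.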
# Candida albicans = experiment: Antifungal activity against Candida albicans MTCC 183 after 48 hrs by tube dilution method; format: functional; conditions: MTCC 183, 48 h; summary of the method: as §2
# Escherichia coli = experiment: Antibacterial activity against Escherichia coli MTCC 4351 after 24 hrs by tube dilution method; format: functional; conditions: MTCC 4351, 24 h; summary of the method: as §3
# Staphylococcus aureus = experiment: Antibacterial activity against Staphylococcus aureus MTCC 3160 after 24 hrs by tube dilution method; format: functional; conditions: MTCC 3160, 24 h; summary of the method: as §3
# Rattus norvegicus [3] = experiment: Antiinflammatory activity in rat assessed as inhibition of carrageenan-induced paw edema at 10 mg/kg, po administered 30 mins prior to carrageenan-challenge after 4 hrs relative to vehicle-treated control; format: functional; summary of the method: as §1
# Rattus norvegicus [4] = experiment: Antiinflammatory activity in rat assessed as inhibition of carrageenan-induced paw edema at 10 mg/kg, po administered 30 mins prior to carrageenan-challenge after 1 hr relative to vehicle-treated control; format: functional; summary of the method: as §1
# Pseudomonas aeruginosa = experiment: Antibacterial activity against Pseudomonas aeruginosa MTCC 424 after 24 hrs by tube dilution method; format: functional; conditions: MTCC 424, 24 h; summary of the method: as §3
# Rattus norvegicus [5] = experiment: Ulcerogenic activity in Wistar albino rat assessed as ulcer index at 10 mg/kg, ip administered QD for 3 days; format: toxicity, organism-based; parameters: dose 10 mg/kg, route intraperitoneal; conditions: in vivo, 72 h
# Summary of the method: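 Wistar rats of either sex, 150–200 g, six per group. Given 10 mg/kg ip once daily for 3 days; controls receive 10% v/v Tween 80. Fasted 36 h, then pylorus ligated on day 4. Killed 4 h after ligation; stomach opened along the greater curvature and ulcer index scored; mean ± SEM.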
Structure (SMILES),inhibition in vivo at 10 mg/kg (Rattus norvegicus [1]),inhibition in vivo at 10 mg/kg (Mus musculus),inhibition in vivo at 10 mg/kg (Rattus norvegicus [2]),MIC (Aspergillus niger),MIC (Bacillus subtilis),MIC (Candida albicans),MIC (Escherichia coli),MIC (Staphylococcus aureus),inhibition in vivo at 10 mg/kg (Rattus norvegicus [3]),inhibition in vivo at 10 mg/kg (Rattus norvegicus [4]),MIC (Pseudomonas aeruginosa),UI (Rattus norvegicus [5])
O=C1N=C(C2C(=O)c3ccccc3C2=O)CC(c2c[nH]c3ccccc23)N1 (stereo not given),21%,21%,12%,125 µg/mL,250 µg/mL,500 µg/mL,250 µg/mL,250 µg/mL,12%,19%,125 µg/mL,
O=C1N=C(C2C(=O)c3ccccc3C2=O)CC(c2ccco2)N1 (stereo not given),25%,25%,20%,62.5 µg/mL,31.2 µg/mL,62.5 µg/mL,31.2 µg/mL,62.5 µg/mL,7%,18%,500 µg/mL,
O=C1N=C(C2C(=O)c3ccccc3C2=O)CC(c2ccccc2[N+](=O)[O-])N1 (stereo not given),30%,35%,26%,500 µg/mL,250 µg/mL,500 µg/mL,31.2 µg/mL,125 µg/mL,32%,11%,250 µg/mL,
OC(Cn1cncn1)(Cn1cncn1)c1ccc(F)cc1F [FLUCONAZOLE],,,,7.8 µg/mL,,7.8 µg/mL,,,,,,
CC1(C)S[C@@H]2[C@H](NC(=O)[C@H](N)c3ccccc3)C(=O)N2[C@H]1C(=O)O [AMPICILLIN],,,,,3.9 µg/mL,,3.9 µg/mL,3.9 µg/mL,,,3.9 µg/mL,
COc1cc(C2CC(C3C(=O)c4ccccc4C3=O)=NC(=O)N2)ccc1O (stereo not given),33%,28%,26%,125 µg/mL,250 µg/mL,250 µg/mL,500 µg/mL,125 µg/mL,11%,20%,250 µg/mL,
CN(C)c1ccc(C2CC(C3C(=O)c4ccccc4C3=O)=NC(=O)N2)cc1 (stereo not given),29%,52%,20%,500 µg/mL,125 µg/mL,500 µg/mL,125 µg/mL,125 µg/mL,16%,15%,62.5 µg/mL,
O=C1N=C(C2C(=O)c3ccccc3C2=O)CC(c2ccc(Cl)cc2)N1 (stereo not given),19%,44%,31%,125 µg/mL,31.2 µg/mL,125 µg/mL,125 µg/mL,125 µg/mL,34%,15%,62.5 µg/mL,1.28
O=C1N=C(C2C(=O)c3ccccc3C2=O)CC(/C=C/c2ccccc2)N1 (stereo not given),32%,16%,18%,250 µg/mL,125 µg/mL,250 µg/mL,125 µg/mL,62.5 µg/mL,16%,17%,250 µg/mL,
COc1ccc2c(c1)c(CC(=O)O)c(C)n2C(=O)c1ccc(Cl)cc1 [INDOMETHACIN],48%,55%,39%,,,,,,34%,23%,,1.7
O=C1N=C(C2C(=O)c3ccccc3C2=O)CC(c2ccccc2O)N1 (stereo not given),22%,37%,19%,500 µg/mL,250 µg/mL,250 µg/mL,500 µg/mL,125 µg/mL,16%,24%,125 µg/mL,
O=C1N=C(C2C(=O)c3ccccc3C2=O)CC(c2cccc([N+](=O)[O-])c2)N1 (stereo not given),36%,36%,21%,125 µg/mL,250 µg/mL,500 µg/mL,250 µg/mL,125 µg/mL,12%,27%,250 µg/mL,
O=C1N=C(C2C(=O)c3ccccc3C2=O)CC(c2ccc([N+](=O)[O-])cc2)N1 (stereo not given),26%,38%,19%,500 µg/mL,250 µg/mL,500 µg/mL,500 µg/mL,125 µg/mL,18%,16%,250 µg/mL,
COc1ccc(C2CC(C3C(=O)c4ccccc4C3=O)=NC(=O)N2)cc1 (stereo not given),21%,31%,22%,250 µg/mL,125 µg/mL,250 µg/mL,250 µg/mL,500 µg/mL,10%,22%,250 µg/mL,
O=C1N=C(C2C(=O)c3ccccc3C2=O)CC(c2ccccc2)N1 (stereo not given),33%,31%,21%,500 µg/mL,250 µg/mL,500 µg/mL,62.5 µg/mL,125 µg/mL,11%,20%,125 µg/mL,
